Laboratory results: ChEMBL document CHEMBL1154419, “Pharmacodynamic effects of telavancin against methicillin-resistant and methicillin-susceptible Staphylococcus aureus strains in the presence of human albumin or serum and in an in vitro kinetic model” (Antimicrob Agents Chemother, 2007)
In brackets after ≈: the same amount, converted by molar mass. Activity calls are given as the source filed them. The rule behind the calls is not given here.

Tests used:
Staphylococcus aureus [1] = test: Antibacterial activity against methicillin-resistant Staphylococcus aureus ATCC 33591 assessed as change in bacterial burden at 10 mg/liter after 24 hrs; format: functional
Procedure, shortened: (§1)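 In vitro kinetic model: spinner flask with 0.45-μm filter and prefilter, stirred, M-H broth at 37°C, starting inoculum approx. 5 × 10⁵ CFU/ml. Single initial drug dose of 1.0 to 40 mg/liter, with flow set to give a half-life of approx. 8 h. Viable counts at 0, 2, 4, 6, 8, 12 and 24 h. Duplicate runs per strain and concentration.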

Staphylococcus aureus [2] = test: Antibacterial activity against methicillin-susceptible Staphylococcus aureus ATCC 13709 after 18 to 24 hrs by macrodilution technique; format: functional
Procedure, shortened: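 Broth macrodilution per CLSI, run in triplicate on separate occasions. Twofold serial drug dilutions in broth, inoculum approx. 5 × 10⁵ CFU/ml, 37°C for 18 to 24 h. MIC taken as the lowest concentration with no visible growth.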

Staphylococcus aureus [3] = test: Antibacterial activity against methicillin-susceptible Staphylococcus aureus ATCC 13709 assessed as change in bacterial burden at 20 mg/liter after 4 hrs; format: functional
Staphylococcus aureus [4] = test: Antibacterial activity against methicillin-susceptible Staphylococcus aureus ATCC 13709 assessed as change in bacterial burden at 20 mg/liter after 8 hrs; format: functional; procedure, shortened: as §1
Staphylococcus aureus [5] = test: Antibacterial activity against methicillin-resistant Staphylococcus aureus ATCC 33591 assessed as change in bacterial burden at 10 mg/liter after 8 hrs; format: functional; procedure, shortened: as §1
Staphylococcus aureus [6] = test: Antibacterial activity against methicillin-susceptible Staphylococcus aureus ATCC 13709 assessed as bacterial killing at 0.5 to 50 times MIC after 24 hrs; format: functional
Procedure, shortened: (§2)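 Static time-kill in M-H broth, in M-H broth with 40 g/liter fatty-acid-free purified human albumin, or in M-H broth with inactivated 50% human serum. Inoculum approx. 5 × 10⁵ CFU/ml, drug at 0.5, 1, 2.5, 5, 10, 25 and 50× MIC, 37°C. Samples at 0, 3, 6, 12 and 24 h plated on blood agar, counted after 24 h. Detection limit 5 × 10¹ CFU/ml. Run in duplicate.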

Staphylococcus aureus [7] = test: Antibacterial activity against methicillin-resistant Staphylococcus aureus ATCC 33591 assessed as change in bacterial burden at 2.5 mg/liter after 4 hrs; format: functional; procedure, shortened: as §1
Staphylococcus aureus [8] = test: Antibacterial activity against methicillin-susceptible Staphylococcus aureus ATCC 13709 assessed as change in bacterial burden at 5 mg/liter after 4 hrs; format: functional
Staphylococcus aureus [9] = test: Antibacterial activity against methicillin-resistant Staphylococcus aureus ATCC 33591 assessed as change in bacterial burden at 5 mg/liter after 6 hrs; format: functional; procedure, shortened: as §1
Staphylococcus aureus [10] = test: Antibacterial activity against methicillin-susceptible Staphylococcus aureus ATCC 13709 assessed as change in bacterial burden at 10 mg/liter after 2 hrs; format: functional; procedure, shortened: as §1
Staphylococcus aureus [11] = test: Antibacterial activity against methicillin-resistant Staphylococcus aureus ATCC 33591 assessed as change in bacterial burden at 2.5 mg/liter after 24 hrs; format: functional; procedure, shortened: as §1
Staphylococcus aureus [12] = test: Antibacterial activity against methicillin-susceptible Staphylococcus aureus ATCC 13709 assessed as change in bacterial burden at 2.5 mg/liter after 12 hrs; format: functional
Staphylococcus aureus [13] = test: Antibacterial activity against methicillin-resistant Staphylococcus aureus ATCC 33591 assessed as change in bacterial burden at 20 mg/liter after 2 hrs; format: functional; procedure, shortened: as §1
Staphylococcus aureus [14] = test: Antibacterial activity against methicillin-resistant Staphylococcus aureus ATCC 33591 assessed as change in bacterial burden at 5 mg/liter after 8 hrs; format: functional; procedure, shortened: as §1
[15] = Ratio of AUC in in vitro kinetic model containing Mueller-Hinton broth and methicillin-susceptible Staphylococcus aureus ATCC 13709 to MIC for methicillin-susceptible Staphylococcus aureus ATCC 13709 in bacterial killing stage; format: functional
Staphylococcus aureus [16] = test: Antibacterial activity against methicillin-resistant Staphylococcus aureus ATCC 33591 assessed as change in bacterial burden at 1 mg/liter after 8 hrs; format: functional; procedure, shortened: as §1
Staphylococcus aureus [17] = test: Antibacterial activity against methicillin-susceptible Staphylococcus aureus ATCC 13709 assessed as change in bacterial burden at 5 mg/liter after 8 hrs; format: functional
Staphylococcus aureus [18] = test: Antibacterial activity against methicillin-susceptible Staphylococcus aureus ATCC 13709 assessed as change in bacterial burden at 5 mg/liter after 24 hrs; format: functional
Staphylococcus aureus [19] = test: Antibacterial activity against methicillin-susceptible Staphylococcus aureus ATCC 13709 assessed as change in bacterial burden at 20 mg/liter after 24 hrs; format: functional
Staphylococcus aureus [20] = test: Antibacterial activity against methicillin-susceptible Staphylococcus aureus ATCC 13709 assessed as change in bacterial burden at 40 mg/liter after 24 hrs; format: functional
Staphylococcus aureus [21] = test: Antibacterial activity against methicillin-susceptible Staphylococcus aureus ATCC 13709 assessed as change in bacterial burden at 10 mg/liter after 12 hrs; format: functional
Staphylococcus aureus [22] = test: Antibacterial activity against methicillin-susceptible Staphylococcus aureus ATCC 13709 assessed as change in bacterial burden at 2.5 mg/liter after 8 hrs; format: functional
Staphylococcus aureus [23] = test: Antibacterial activity against methicillin-resistant Staphylococcus aureus COL infected New Zealand white rabbit endocarditis model assessed as reduction in mean aortic vegetation titer at 30 mg/kg, iv twice daily after 4 days; format: functional, Aorta
Staphylococcus aureus [24] = test: Antibacterial activity against methicillin-susceptible Staphylococcus aureus ATCC 13709 assessed as change in bacterial burden at 5 mg/liter after 2 hrs; format: functional
Staphylococcus aureus [25] = test: Antibacterial activity against methicillin-susceptible Staphylococcus aureus ATCC 13709 assessed as change in bacterial burden at 1 mg/liter after 4 hrs; format: functional
Staphylococcus aureus [26] = test: Antibacterial activity against methicillin-susceptible Staphylococcus aureus ATCC 13709 assessed as bacterial regrowth at 0.25 times MIC; format: functional, organism-based
Procedure, shortened: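 Static time-kill in cation-supplemented M-H broth, inoculum ~5 × 10⁵ CFU/ml, 37°C; samples at 0, 3, 6, 12 and 24 h plated on blood agar for viable counts (detection limit 5 × 10¹ CFU/ml); duplicate runs.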

Staphylococcus aureus [27] = test: Antibacterial activity against methicillin-resistant Staphylococcus aureus ATCC 33591 assessed as change in bacterial burden at 10 mg/liter after 4 hrs; format: functional; procedure, shortened: as §1
Staphylococcus aureus [28] = test: Antibacterial activity against methicillin-resistant Staphylococcus aureus ATCC 33591 assessed as change in bacterial burden at 2.5 mg/liter after 12 hrs; format: functional; procedure, shortened: as §1
Staphylococcus aureus [29] = test: Antibacterial activity against methicillin-susceptible Staphylococcus aureus ATCC 13709 assessed as change in bacterial burden at 1 mg/liter after 24 hrs; format: functional
Staphylococcus aureus [30] = test: Antibacterial activity against methicillin-resistant Staphylococcus aureus ATCC 33591 assessed as change in bacterial burden at 2.5 mg/liter after 6 hrs; format: functional; procedure, shortened: as §1
Staphylococcus aureus [31] = test: Antibacterial activity against methicillin-susceptible Staphylococcus aureus ATCC 13709 assessed as change in bacterial burden at 10 mg/liter after 24 hrs; format: functional; procedure, shortened: as §1
Plasma = test: Protein binding in human plasma; format: ADME, cell-free
Staphylococcus aureus [32] = test: Antibacterial activity against methicillin-susceptible Staphylococcus aureus ATCC 13709 assessed as bacterial regrowth at 5 mg/liter Cmax; format: functional, organism-based
Staphylococcus aureus [33] = test: Antibacterial activity against methicillin-susceptible Staphylococcus aureus ATCC 13709 assessed as bacterial killing at 10 times MIC after 6 hrs in MH-broth; format: functional, organism-based
Staphylococcus aureus [34] = test: Antibacterial activity against methicillin-resistant Staphylococcus aureus ATCC 33591 assessed as bacterial killing at 50 times MIC after 24 hrs in presence of human albumin; format: functional, organism-based; procedure, shortened: as §2

## CCCCCCCCCCNCCN[C@@]1(C)C[C@H](O[C@H]2[C@H](Oc3c4cc5cc3Oc3ccc(cc3Cl)[C@@H](O)[C@@H](NC(=O)[C@@H](CC(C)C)NC)C(=O)N[C@@H](CC(N)=O)C(=O)N[C@H]5C(=O)N[C@H]3C(=O)N[C@H](C(=O)N[C@H](C(=O)O)c5cc(O)c(CNCP(=O)(O)O)c(O)c5-c5cc3ccc5O)[C@H](O)c3ccc(c(Cl)c3)O4)O[C@H](CO)[C@@H](O)[C@@H]2O)O[C@@H](C)[C@H]1O [TELAVANCIN]
Staphylococcus aureus [1]
  deltalog10CFU/ml: -5.1
Staphylococcus aureus [2]
  MIC: 1 µg/mL (≈ 0.57 µM)
Staphylococcus aureus [3]
  deltalog10CFU/ml: -2.9
Staphylococcus aureus [4]
  deltalog10CFU/ml: -4.6
Staphylococcus aureus [5]
  deltalog10CFU/ml: -3.8
Staphylococcus aureus [6]
  LCK: >3
Staphylococcus aureus [7]
  deltalog10CFU/ml: -1.7
Staphylococcus aureus [8]
  deltalog10CFU/ml: -2.3
Staphylococcus aureus [9]
  deltalog10CFU/ml: -3.1
Staphylococcus aureus [10]
  deltalog10CFU/ml: -1.2
Staphylococcus aureus [11]
  deltalog10CFU/ml: -3.6
Staphylococcus aureus [12]
  deltalog10CFU/ml: -4.7
Staphylococcus aureus [13]
  deltalog10CFU/ml: -1
Staphylococcus aureus [14]
  deltalog10CFU/ml: -3.6
[15]
  RatioAUC/MIC: 404
Staphylococcus aureus [16]
  deltalog10CFU/ml: -3.5
Staphylococcus aureus [17]
  deltalog10CFU/ml: -4
Staphylococcus aureus [18]
  deltalog10CFU/ml: -4.7
Staphylococcus aureus [19]
  deltalog10CFU/ml: -4.6
Staphylococcus aureus [20]
  deltalog10CFU/ml: -4.7
Staphylococcus aureus [21]
  deltalog10CFU/ml: -4.5
Staphylococcus aureus [22]
  deltalog10CFU/ml: -3.4
Staphylococcus aureus [23]
  log10CFU/g: 4.7
Staphylococcus aureus [24]
  deltalog10CFU/ml: -1.2
Staphylococcus aureus [25]
  deltalog10CFU/ml: -1.3
Staphylococcus aureus [26]
  Activity: Active
Staphylococcus aureus [27]
  deltalog10CFU/ml: -2.2
Staphylococcus aureus [28]
  deltalog10CFU/ml: -4.2
Staphylococcus aureus [29]
  deltalog10CFU/ml: -0.5
Staphylococcus aureus [30]
  deltalog10CFU/ml: -2.7
Staphylococcus aureus [31]
  deltalog10CFU/ml: -4.5
Plasma
  Activity: 92%
Staphylococcus aureus [32]
  Activity: Active
Staphylococcus aureus [33]
  Activity: Active
Staphylococcus aureus [34]
  Activity: Active
